Experimental data collected from several papers.
ALPI: Intestinal-type alkaline phosphatase (ALPI, Bos taurus, UniProt P19111)
Maob: Amine oxidase [flavin-containing] B (Maob, Rattus norvegicus, UniProt P19643)
GRM2: Metabotropic glutamate receptor 2 (GRM2, Homo sapiens, UniProt Q14416)
RET: Proto-oncogene tyrosine-protein kinase receptor Ret (RET, Homo sapiens, UniProt P07949)
NMUR1: Neuromedin-U receptor 1 (NMUR1, Homo sapiens, UniProt Q9HB89)
EPHX2: Bifunctional epoxide hydrolase 2 (EPHX2, Homo sapiens, UniProt P34913)

SMILES	target	test	conditions	IC50 [µM]
O=C1NC2=C(C(=O)N(c3ccc(F)cc3)C2)C(c2ccc(O)cc2)N1 (stereo not shown)	ALPI	enzyme activity, inhibitor, absorbance	–	2.5
Cc1ccc2cc(C=NN=C3CS(=O)(=O)N(C)c4ccccc43)c(Cl)nc2c1	Maob	enzyme activity, inhibitor, fluorescence	–	1.05
O=C1NC2=C(C(=O)N(Cc3ccc(Cl)cc3)C2)C(c2ccc(O)cc2)N1 (stereo not shown)	ALPI	enzyme activity, inhibitor, absorbance	–	5.35
O=c1cc(-c2ccc(O)c(-c3c(O)cc(O)c4c(=O)cc(-c5ccc(O)cc5)oc34)c2)oc2cc(O)cc(O)c12	Tyrosine-protein kinase JAK2 (JAK2, Homo sapiens, UniProt O60674)	enzyme activity, inhibitor	–	5
O=C1NC2=C(C(=O)N(c3nc4ccccc4[nH]3)C2)C(c2ccc(O)cc2)N1 (stereo not shown)	ALPI	enzyme activity, inhibitor, absorbance	–	11.3
COc1ccc(-c2cc(C(N)=O)ncc2OCc2cn(C)cn2)c(F)c1	GRM2	ion flux, antagonist	–	0.092
CC(=NN=C1CS(=O)(=O)N(C)c2ccccc21)c1cc(Cl)sc1Cl	Maob	enzyme activity, inhibitor, fluorescence	–	2.58
CC(C)(C)n1nc(-c2ccc3nc(OC4CC4)ccc3c2)c(C(N)=O)c1N	Mitogen-activated protein kinase kinase kinase 10 (MAP3K10, Homo sapiens, UniProt Q02779)	cell-free assay	–	> 10
Cc1cnc(-c2ccc(-c3ccc(NC(=O)Nc4c(F)cc(F)cc4F)cc3F)c3c2C(=O)NC3)[nH]1	RET	enzyme activity, inhibitor	–	0.0148
CNC(=O)c1cc2c(Oc3ccc(NC(=O)C4(C(=O)Nc5ccc(F)cc5)CC4)cc3)ccnc2cc1OC	Tyrosine-protein kinase Lck, phosphorylated (LCK, Homo sapiens, UniProt P06239)	enzyme activity, inhibitor, radiometric	–	0.01
O=C(Cc1cccc(Nc2ncnc3[nH]ccc23)c1)Nc1ccc(F)c(Cl)c1	RET	enzyme activity, inhibitor, mobility shift	–	> 20
CC(C)C[C@H](NC(=O)[C@H](Cc1ccccc1)NC(=O)[C@@H](N)Cc1ccc(O)cc1)C(=O)N[C@@H](Cc1ccccc1)C(=O)N[C@@H](CCCNC(=N)N)C(=O)N1CCC[C@H]1C(=O)N[C@@H](CCCNC(=N)N)C(=O)N[C@@H](CC(N)=O)C(N)=O	NMUR1	ligand displacement, radioligand	–	0.000661
COc1ccc2c(Oc3ccc4c(C(=O)Nc5ccccc5N)cccc4c3)ccnc2c1	RET	enzyme activity, inhibitor	–	> 0.5
Cc1ccc(C(=O)Nc2ccc(Oc3cc4cnn(C)c4cc3-c3cn[nH]c3)c(F)c2)c(=O)n1-c1ccc(F)cc1	RET	enzyme activity, inhibitor	–	0.59
COc1ccc(-c2cc(C(N)=O)ncc2OCc2ccncc2)c(F)c1	GRM2	ion flux, antagonist	–	0.033
COc1ccc2cc(C=NN=C3CS(=O)(=O)N(C)c4ccccc43)c(Cl)nc2c1	Maob	enzyme activity, inhibitor, fluorescence	–	2.22
Nc1nc(NCc2ccccc2CO)c2[nH]cnc2n1	Methylated-DNA--protein-cysteine methyltransferase (MGMT, Homo sapiens, UniProt P16455)	enzyme activity, inhibitor	30 min	> 1000
COc1ccc(-c2cc(C(N)=O)ncc2OCc2ccnc(F)c2)c(F)c1	GRM2	ion flux, antagonist	–	0.046
Nc1ncc2c(n1)-c1c([nH]c3ccc(C#CC4CC4)cc13)CCCC2	Phosphatidylinositol 5-phosphate 4-kinase type-2 gamma (PIP4K2C, Homo sapiens, UniProt Q8TBX8)	target engagement in cells, BRET	–	> 10

SMILES	target	test	conditions	IC50 [µM]
CCC(CC12CC3CC(CC(C3)C1)C2)NC(=O)Nc1ccccc1F (stereo not shown)	EPHX2	enzyme activity, inhibitor, fluorescence	–	0.631
Cc1ccc2nc(Cl)c(C=NN=C3CS(=O)(=O)N(C)c4ccccc43)cc2c1	Maob	enzyme activity, inhibitor, fluorescence	–	1.43
CC(C)C[C@H](NC(=O)[C@H](Cc1ccccc1)NC(=O)[C@H](Cc1ccc(O)cc1)NC(=O)CNC(=O)[C@H](CCCNC(=N)N)NC(=O)[C@H](CO)NC(=O)[C@H](CCC(N)=O)NC(=O)[C@H](CO)NC(=O)[C@H](C)NC(=O)[C@H](Cc1ccccc1)NC(=O)[C@@H]1CCCN1C(=O)[C@H](CO)NC(=O)[C@H](CCC(N)=O)NC(=O)[C@H](Cc1ccccc1)NC(=O)[C@H](CCC(=O)O)NC(=O)[C@H](CCC(=O)O)NC(=O)[C@H](CC(=O)O)NC(=O)[C@@H](NC(=O)[C@H](CCCNC(=N)N)NC(=O)[C@@H](N)Cc1ccccc1)C(C)C)C(=O)N[C@@H](Cc1ccccc1)C(=O)N[C@@H](CCCNC(=N)N)C(=O)N1CCC[C@H]1C(=O)N[C@@H](CCCNC(=N)N)C(=O)N[C@@H](CC(N)=O)C(N)=O	NMUR1	ligand displacement, radioligand	–	0.000107
CCCC(CNC(=O)Nc1ccccc1F)C1C2CC3CC(C2)CC1C3 (stereo not shown)	EPHX2	enzyme activity, inhibitor, fluorescence	–	0.106
CC(=NN=C1CS(=O)(=O)N(C)c2ccccc21)c1sccc1Br	Maob	enzyme activity, inhibitor, fluorescence	–	3.82
COc1ccc(-c2cc(C(N)=O)ncc2OCc2ccnc(OC)c2)c(F)c1	GRM2	ion flux, antagonist	–	0.135
CC12CC3CC(C1)CC(NC(=O)Nc1ccccc1F)(C3)C2	EPHX2	enzyme activity, inhibitor, fluorescence	–	0.0015
CNc1nc(C)nc(N[C@H]2CCC[C@@H](C(=O)NCc3ccc(C#N)cc3C(F)(F)F)C2)n1	EPHX2	enzyme activity, inhibitor	–	0.0004
CC(C)CCC[C@@H](C)[C@H]1CC[C@H]2[C@@H]3C[C@@H](NCCc4c[nH]cn4)[C@@]4(O)C[C@@H](O)CC[C@]4(C)[C@H]3CC[C@]12C	EPHX2	enzyme activity, inhibitor	–	> 100
COc1ccc(N2CC3=C(C2=O)C(c2ccc(O)cc2)NC(=O)N3)cc1 (stereo not shown)	ALPI	enzyme activity, inhibitor, absorbance	–	9.43
COc1ccc(-c2cc(C(N)=O)ncc2OCc2ccc(OC)nc2)c(F)c1	GRM2	ion flux, antagonist	–	0.224
O=C(CCCCCCCCc1ccc(O)cc1)c1c(O)cccc1O	EPHX2	enzyme activity, inhibitor, fluorescence	–	18.6
CC(O)C(C)C(=O)N1CCC(NC(=O)Nc2ccc(OC(F)(F)F)c(F)c2)CC1 (stereo not shown)	EPHX2	enzyme activity, inhibitor	–	0.0001
CC1=C(CC(=O)O)c2cc(F)ccc2/C1=C\c1ccc([S+](C)[O-])cc1 (stereo not shown)	Aldo-keto reductase family 1 member B1 (AKR1B1, Homo sapiens, UniProt P15121)	enzyme activity, inhibitor, absorbance	pH 6.2	0.3
CCCCCCCCN1CC2=C(C1=O)C(c1ccccc1O)NC(=O)N2 (stereo not shown)	ALPI	enzyme activity, inhibitor, absorbance	–	8.71
CC(=NN=C1CS(=O)(=O)N(C)c2ccccc21)c1sccc1C	Maob	enzyme activity, inhibitor, fluorescence	–	2.38
O=C1NC2=C(C(=O)N(Cc3ccccc3)C2)C(c2ccccc2O)N1 (stereo not shown)	ALPI	enzyme activity, inhibitor, absorbance	–	7.67
CC/C(=N\NC(=O)C(C)Nc1ccccc1)c1ccc(O)c(C)c1O (stereo not shown)	Serine/threonine-protein kinase LATS2 (LATS2, Homo sapiens, UniProt Q9NRM7)	enzyme activity, inhibitor	–	0.00409
